According to ChEMBL document CHEMBL1212809, “Rapid behavior-based identification of neuroactive small molecules in the zebrafish” (Nat Chem Biol, 2010):
Calls of active or inactive are those of the source. No cut-off for these calls is given here.

Key:
Acetylcholinesterase [1] = molecular target: Acetylcholinesterase (Danio rerio, UniProt Q9DDE3); test: Inhibition of AChE in zebrafish embryo
Danio rerio [2] = species on record: Danio rerio; test: Modulation of neurological behavior in zebrafish assessed as effect on touch response by high-throughput screening; type: functional, organism-based
How it was run: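 Zebrafish embryos were raised in E3 medium buffered with 10 mM HEPES, in the dark at 28 °C. At 28 hpf, groups of 8–10 were placed in 96-well plates, then kept dark at 25 °C during chemical treatment. After the photomotor assay, each animal was touched with a fine plastic probe and observed under a dissecting microscope. Wells were scored normal, toxic, sedative (no touch response but healthy heartbeat and circulation) or other.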

Acetylcholinesterase [3] = molecular target: T1, Acetylcholinesterase (Homo sapiens, UniProt P22303); test: Inhibition of AChE at 10 uM
[4] = Inhibition of MAO at 10 uM by plate-reader assay
Danio rerio [5] = species on record: Danio rerio; test: Modulation of neurological behavior in zebrafish assessed as prolongation of high intensity light-induced motor response at 10 to 100 uM by photomotor response assay; type: functional, organism-based
How it was run: (§1)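 Zebrafish embryos were raised in E3 medium buffered with 10 mM HEPES, in the dark at 28 °C. At 28 hpf, 8–10 per well went into 96-well plates, held dark at 25 °C for chemical treatment. For each well, 1000 video frames were recorded at 33 fps, with light stimuli. A motion index was computed from frame-to-frame pixel-intensity differences. Q1 and Q3 of this index over seven time periods gave fourteen pseudo z-scores versus control wells.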

Danio rerio [6] = species on record: Danio rerio; test: Toxicity in zebrafish assessed as mortality at 100 uM; type: organism-based; conditions: in vivo
How it was run: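 Embryos were treated in 96-well plates, 8–10 per well, then scored after the photomotor assay under a dissecting microscope. Scoring covered developmental retardation, morphological defects, heart morphology, rate and circulation, response to touch with a fine plastic probe, and overall appearance. Wells were classed as normal, toxic, sedative or other.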

[7] = Inhibition of MAO by plate-reader assay
[8] = Ratio of pargyline IC50 to compound IC50 for MAO
Danio rerio [9] = species on record: Danio rerio; test: Modulation of neurological behavior in zebrafish assessed as robist increase in high intensity light-induced motor response at 10 to 100 uM by photomotor response assay; type: functional, organism-based
How it was run: (§2)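 Embryos raised in HEPES (10 mM)-buffered E3 in the dark at 28 °C, then distributed at 28 hpf in groups of 8–10 per well of 96-well plates in E3 and held in the dark at 25 °C for chemical exposure. Light pulses were delivered while 1000 video frames were recorded at 33 fps. Motion index quartiles (Q1, Q3) in seven time periods were converted to pseudo z-scores against control wells.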

Danio rerio [10] = species on record: Danio rerio; test: Modulation of neurological behavior in zebrafish assessed as robist increase in high intensity light-induced motor response at < 10 uM by photomotor response assay; type: functional, organism-based; how it was run: as §2
Danio rerio [11] = species on record: Danio rerio; test: Anxiolytic activity in zebrafish assessed as decrease in high intensity light-induced motor behavior at <10 uM by photomotor response assay; type: functional, organism-based; how it was run: as §2
Danio rerio [12] = species on record: Danio rerio; test: Psychostimulant activity in zebrafish assessed as increase in high intensity light-induced motor response at < 10 uM by photomotor response assay; type: functional, organism-based; how it was run: as §1
Danio rerio [13] = species on record: Danio rerio; test: Psychostimulant activity in zebrafish assessed as increase in high intensity light-induced motor response at 10 to 100 uM by photomotor response assay; type: functional, organism-based; how it was run: as §1
Danio rerio [14] = species on record: Danio rerio; test: Modulation of neurological behavior in zebrafish assessed as prolongation of high intensity light-induced motor response at < 10 uM by photomotor response assay; type: functional, organism-based; how it was run: as §1
Danio rerio [15] = species on record: Danio rerio; test: Anxiolytic activity in zebrafish assessed as decrease in high intensity light-induced motor behavior at 10 to 100 uM by photomotor response assay; type: functional, organism-based; how it was run: as §2
Acetylcholinesterase [16] = molecular target: T1, Acetylcholinesterase; test: Inhibition of AChE

T1 sequence (P22303 whole entry): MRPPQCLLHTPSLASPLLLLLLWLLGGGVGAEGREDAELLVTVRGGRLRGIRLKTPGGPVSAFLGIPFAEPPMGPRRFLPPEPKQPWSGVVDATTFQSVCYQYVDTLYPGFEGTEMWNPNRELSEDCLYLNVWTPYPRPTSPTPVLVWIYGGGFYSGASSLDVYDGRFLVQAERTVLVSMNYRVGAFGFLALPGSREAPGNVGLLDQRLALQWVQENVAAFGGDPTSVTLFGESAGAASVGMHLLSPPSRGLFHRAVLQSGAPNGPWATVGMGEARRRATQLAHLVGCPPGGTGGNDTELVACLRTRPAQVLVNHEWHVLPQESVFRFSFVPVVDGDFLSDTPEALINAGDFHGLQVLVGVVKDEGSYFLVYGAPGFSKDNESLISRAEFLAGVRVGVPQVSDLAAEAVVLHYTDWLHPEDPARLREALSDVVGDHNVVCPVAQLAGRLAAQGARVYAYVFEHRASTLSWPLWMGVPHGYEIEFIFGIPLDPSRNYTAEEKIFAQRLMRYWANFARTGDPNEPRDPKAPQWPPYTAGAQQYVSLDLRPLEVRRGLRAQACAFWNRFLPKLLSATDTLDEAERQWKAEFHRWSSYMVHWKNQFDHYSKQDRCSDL
Acetylcholinesterase (Danio rerio, UniProt Q9DDE3), sequence (Q9DDE3 whole entry): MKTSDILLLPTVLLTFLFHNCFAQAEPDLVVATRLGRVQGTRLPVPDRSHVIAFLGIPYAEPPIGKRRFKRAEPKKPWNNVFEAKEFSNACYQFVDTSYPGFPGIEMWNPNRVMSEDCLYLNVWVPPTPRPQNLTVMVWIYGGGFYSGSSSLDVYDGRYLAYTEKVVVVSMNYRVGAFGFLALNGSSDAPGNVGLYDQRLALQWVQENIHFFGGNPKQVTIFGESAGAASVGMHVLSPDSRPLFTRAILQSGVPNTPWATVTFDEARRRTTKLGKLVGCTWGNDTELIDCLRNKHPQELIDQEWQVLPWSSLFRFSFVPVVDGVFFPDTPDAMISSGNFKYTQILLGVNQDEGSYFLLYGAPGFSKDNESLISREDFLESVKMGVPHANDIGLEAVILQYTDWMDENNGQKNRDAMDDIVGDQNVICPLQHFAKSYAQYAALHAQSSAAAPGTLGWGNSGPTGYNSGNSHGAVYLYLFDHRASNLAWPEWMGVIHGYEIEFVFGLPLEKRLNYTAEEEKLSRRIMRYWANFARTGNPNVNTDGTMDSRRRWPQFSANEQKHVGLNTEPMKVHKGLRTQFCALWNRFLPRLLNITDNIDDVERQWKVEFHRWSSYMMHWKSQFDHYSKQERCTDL

O=C1c2ccccc2-c2nc3ncnn3c(-c3ccccc3Cl)c21
IC50 (Acetylcholinesterase [1]): 500 nM | Activity (Danio rerio [2]): Active | inhibition (Acetylcholinesterase [3]): inactive

CC(=O)CC(c1ccccc1)c1c(O)c2ccccc2oc1=O (centres undefined)
inhibition [4]: inactive | Activity (Danio rerio [2]): Active

Cc1cc2c(OCC(CNC(C)(C)C)OC(=O)c3ccccc3)cccc2[nH]1 (centres undefined)
Activity (Danio rerio [5]): Active

C[C@]12CC[C@H](O)C[C@H]1CC[C@@H]1[C@@H]2CC[C@]2(C)[C@@H](C3=CC(=O)OC3)CC[C@]12O [DIGITOXIGENIN]
Activity (Danio rerio [6]): Toxic | Activity (Danio rerio [2]): Active

CC(C)(C)OC(=O)NCC(=O)Oc1cc2oc(=O)c3c(c2cc1Cl)CCC3
IC50 [7]: 500 nM | Ratio IC50 [8]: 100

C[n+]1ccccc1C=NO
Activity (Danio rerio [5]): Active

CNC[C@H](O)c1ccc(O)c(O)c1
Activity (Danio rerio [2]): Active

CC(C)(C)OC(=O)NCCC(=O)Oc1cc2oc(=O)c3c(c2cc1Cl)CCC3
IC50 [7]: 1000 nM | Ratio IC50 [8]: 100

O=[N+]([O-])c1ccc2nc(N3CCNCC3)ccc2c1
Activity (Danio rerio [9]): Active | Activity (Danio rerio [10]): inactive | Activity (Danio rerio [2]): Active

CC(C)NCC(O)c1ccc(O)c(O)c1 (centres undefined)
Activity (Danio rerio [11]): inactive | Activity (Danio rerio [2]): Active | Activity (Danio rerio [12]): inactive | Activity (Danio rerio [13]): Active

CN1[C@@H]2CC[C@H]1C[C@@H](OC(=O)C(CO)c1ccccc1)C2 (some centres undefined)
Activity (Danio rerio [5]): Active

COC(=O)c1ccc(COc2cc(C)ccc2C(=O)Oc2ccc3c4c(c(=O)oc3c2)CCCC4)o1
Ratio IC50 [8]: 100

CN1CCc2cccc3c2[C@H]1Cc1ccc(O)c(O)c1-3
Activity (Danio rerio [14]): inactive | Activity (Danio rerio [5]): Active | Activity (Danio rerio [2]): Active

CN1C(=O)CN=C(c2ccccc2)c2cc(Cl)ccc21
inhibition (Danio rerio [11]): inactive | Activity (Danio rerio [2]): Active | inhibition (Danio rerio [15]): Active

C#CCN(C)Cc1ccccc1
Activity (Danio rerio [2]): Active

O=C(Oc1ccc2c3c(c(=O)oc2c1)CCCC3)c1ccccc1
Activity (Danio rerio [2]): Active

O=C(CNC(=O)OCc1ccccc1)Oc1cc2oc(=O)c3c(c2cc1Cl)CCC3
Ratio IC50 [8]: 100 | inhibition [4]: 0%

CC(C)(C)OC(=O)NCCC(=O)Oc1cc2oc(=O)c3c(c2cc1Cl)CCCC3
IC50 [7]: 10000 nM | Ratio IC50 [8]: 100

O=C(CCCN1C(=O)c2ccccc2C1=O)N1CCCCCC1
IC50 (Acetylcholinesterase [16]): 500 nM | Activity (Danio rerio [2]): Active

CC(C)(C)NCC(O)c1cc(Cl)c(N)c(Cl)c1 (centres undefined)
Activity (Danio rerio [2]): Active

CNC(=O)Oc1ccc2c(c1)[C@]1(C)CCN(C)[C@@H]1N2C
Activity (Danio rerio [2]): Active
